Assays:
Klebsiella pneumoniae [1] = test: Synergistic antibacterial activity against Klebsiella pneumoniae 1084/1957 producing KPC-3 assessed as cefepime MIC at 4 ug/ml by broth microdilution method; assay type: functional; conditions: dose 4 µg/ml
Summary of the method: (§1)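 Broth microdilution per CLSI guidelines, using custom frozen panels. […] Each partner drug was also tested alone. MICs were run in triplicate and the modal value is reported.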

Pseudomonas aeruginosa [2] = test: Synergistic antibacterial activity against Pseudomonas aeruginosa 839 assessed as meropenem MIC at 4 ug/ml by broth microdilution method; assay type: functional; conditions: dose 4 µg/ml
Escherichia coli [3] = test: Synergistic antibacterial activity against Escherichia coli DH10B transfected with pBC SK (-) PDC-3 assessed as cefepime MIC at 4 ug/ml by broth microdilution method; assay type: functional; conditions: dose 4 µg/ml; summary of the method: as §1
Acinetobacter baumannii [4] = test: Synergistic antibacterial activity against Acinetobacter baumannii PR420 producing OXA-23/24/40 assessed as cefepime MIC at 4 ug/ml by broth microdilution method; assay type: functional; conditions: dose 4 µg/ml
Acinetobacter baumannii [5] = test: Synergistic antibacterial activity against Acinetobacter baumannii PR408 producing OXA-24/40 assessed as meropenem MIC at 4 ug/ml by broth microdilution method; assay type: functional; conditions: dose 4 µg/ml
Klebsiella pneumoniae [6] = test: Synergistic antibacterial activity against Klebsiella pneumoniae 729/1679 producing KPC-3 assessed as cefepime MIC at 4 ug/ml by broth microdilution method; assay type: functional; conditions: dose 4 µg/ml; summary of the method: as §1
Pseudomonas aeruginosa [7] = test: Synergistic antibacterial activity against Pseudomonas aeruginosa 776 assessed as cefepime MIC at 4 ug/ml by broth microdilution method; assay type: functional; conditions: dose 4 µg/ml
Bacteria [8] = test: Inhibition of bacteria KPC-2 assessed as half life using nitrocefin as substrate
Acinetobacter baumannii [9] = test: Synergistic antibacterial activity against ADC deleted Acinetobacter baumannii transfected with pWH1266 OXA-23 assessed as meropenem MIC at 4 ug/ml by broth microdilution method; assay type: functional; conditions: dose 4 µg/ml
Klebsiella pneumoniae [10] = test: Synergistic antibacterial activity against Klebsiella pneumoniae CAV 1543 producing OXA-48 assessed as meropenem MIC at 4 ug/ml by broth microdilution method; assay type: functional; conditions: dose 4 µg/ml
Bacteria [11] = test: Inhibition of bacteria PDC-3 assessed as second order rate constant K2/K using nitrocefin as substrate
Acinetobacter baumannii [12] = test: Synergistic antibacterial activity against Acinetobacter baumannii PR408 producing OXA-24/40 assessed as cefepime MIC at 4 ug/ml by broth microdilution method; assay type: functional; conditions: dose 4 µg/ml
Klebsiella pneumoniae [13] = test: Synergistic antibacterial activity against Klebsiella pneumoniae 1108/1989 producing KPC-3 assessed as meropenem MIC at 4 ug/ml by broth microdilution method; assay type: functional; conditions: dose 4 µg/ml; summary of the method: as §1
Klebsiella pneumoniae [14] = test: Synergistic antibacterial activity against Klebsiella pneumoniae 1398/2291 producing KPC-3 assessed as meropenem MIC at 4 ug/ml by broth microdilution method; assay type: functional; conditions: dose 4 µg/ml; summary of the method: as §1
Klebsiella pneumoniae [15] = test: Synergistic antibacterial activity against Klebsiella pneumoniae 440/1360 producing KPC-2 assessed as meropenem MIC at 4 ug/ml by broth microdilution method; assay type: functional; conditions: dose 4 µg/ml; summary of the method: as §1
Acinetobacter baumannii [16] = test: Synergistic antibacterial activity against Acinetobacter baumannii PR440 producing OXA-23/24/40 assessed as meropenem MIC at 4 ug/ml by broth microdilution method; assay type: functional; conditions: dose 4 µg/ml
Acinetobacter baumannii [17] = test: Synergistic antibacterial activity against Acinetobacter baumannii PR323 producing OXA-24/40 assessed as meropenem MIC at 4 ug/ml by broth microdilution method; assay type: functional; conditions: dose 4 µg/ml
Escherichia coli [18] = test: Antibacterial activity against Escherichia coli DH10B by broth microdilution method; assay type: functional
Pseudomonas aeruginosa [19] = test: Synergistic antibacterial activity against Pseudomonas aeruginosa 795 assessed as meropenem MIC at 8 ug/ml by broth microdilution method; assay type: functional; conditions: dose 8 µg/ml
Acinetobacter baumannii [20] = test: Synergistic antibacterial activity against Acinetobacter baumannii PR408 producing OXA-24/40 assessed as meropenem MIC at 8 ug/ml by broth microdilution method; assay type: functional; conditions: dose 8 µg/ml
Acinetobacter baumannii [21] = test: Synergistic antibacterial activity against Acinetobacter baumannii PR323 producing OXA-24/40 assessed as cefepime MIC at 8 ug/ml by broth microdilution method; assay type: functional; conditions: dose 8 µg/ml
Klebsiella pneumoniae [22] = test: Synergistic antibacterial activity against Klebsiella pneumoniae 1315/2198 producing KPC-3 assessed as meropenem MIC at 8 ug/ml by broth microdilution method; assay type: functional; conditions: dose 8 µg/ml; summary of the method: as §1
Escherichia coli [23] = test: Synergistic antibacterial activity against Escherichia coli DH10B transfected with pBC SK (-) OXA-48 assessed as cefepime MIC at 8 ug/ml by broth microdilution method; assay type: functional; conditions: dose 8 µg/ml; summary of the method: as §1
Klebsiella pneumoniae [24] = test: Synergistic antibacterial activity against Klebsiella pneumoniae CAV 1543 producing OXA-48 assessed as meropenem MIC at 8 ug/ml by broth microdilution method; assay type: functional; conditions: dose 8 µg/ml
Klebsiella pneumoniae [25] = test: Synergistic antibacterial activity against Klebsiella pneumoniae 972/1910 producing KPC-3 assessed as cefepime MIC at 8 ug/ml by broth microdilution method; assay type: functional; conditions: dose 8 µg/ml
Klebsiella pneumoniae [26] = test: Synergistic antibacterial activity against Klebsiella pneumoniae 729/1679 producing KPC-3 assessed as meropenem MIC at 8 ug/ml by broth microdilution method; assay type: functional; conditions: dose 8 µg/ml; summary of the method: as §1
Klebsiella pneumoniae [27] = test: Synergistic antibacterial activity against Klebsiella pneumoniae jefferson 1775 producing OXA-48 assessed as cefepime MIC at 8 ug/ml by broth microdilution method; assay type: functional; conditions: dose 8 µg/ml
Klebsiella pneumoniae [28] = test: Synergistic antibacterial activity against Klebsiella pneumoniae 440/1360 producing KPC-2 assessed as cefepime MIC at 8 ug/ml by broth microdilution method; assay type: functional; conditions: dose 8 µg/ml; summary of the method: as §1
Acinetobacter baumannii [29] = test: Synergistic antibacterial activity against Acinetobacter baumannii PR420 producing OXA-23/24/40 assessed as cefepime MIC at 8 ug/ml by broth microdilution method; assay type: functional; conditions: dose 8 µg/ml
Acinetobacter baumannii [30] = test: Synergistic antibacterial activity against Acinetobacter baumannii PR440 producing OXA-23/24/40 assessed as meropenem MIC at 8 ug/ml by broth microdilution method; assay type: functional; conditions: dose 8 µg/ml
Klebsiella pneumoniae [31] = test: Synergistic antibacterial activity against Klebsiella pneumoniae jefferson 1775 producing OXA-48 assessed as meropenem MIC at 8 ug/ml by broth microdilution method; assay type: functional; conditions: dose 8 µg/ml
Acinetobacter baumannii [32] = test: Synergistic antibacterial activity against Acinetobacter baumannii PR476 producing OXA-24/40 assessed as cefepime MIC at 8 ug/ml by broth microdilution method; assay type: functional; conditions: dose 8 µg/ml
Acinetobacter baumannii [33] = test: Synergistic antibacterial activity against Acinetobacter baumannii PR440 producing OXA-23/24/40 assessed as cefepime MIC at 8 ug/ml by broth microdilution method; assay type: functional; conditions: dose 8 µg/ml
Acinetobacter baumannii [34] = test: Synergistic antibacterial activity against ADC deleted Acinetobacter baumannii transfected with pWH1266 producing OXA-24/40 assessed as cefepime MIC at 8 ug/ml by broth microdilution method; assay type: functional; conditions: dose 8 µg/ml
Acinetobacter baumannii [35] = test: Synergistic antibacterial activity against Acinetobacter baumannii PR359 producing OXA-23 assessed as cefepime MIC at 8 ug/ml by broth microdilution method; assay type: functional; conditions: dose 8 µg/ml
Escherichia coli [36] = test: Synergistic antibacterial activity against Escherichia coli DH10B transfected with pBC SK (-) KPC-3 assessed as meropenem MIC at 8 ug/ml by broth microdilution method; assay type: functional; conditions: dose 8 µg/ml
Acinetobacter baumannii [37] = test: Synergistic antibacterial activity against Acinetobacter baumannii PR381 producing OXA-24/40 assessed as cefepime MIC at 8 ug/ml by broth microdilution method; assay type: functional; conditions: dose 8 µg/ml
Klebsiella pneumoniae [38] = test: Synergistic antibacterial activity against Klebsiella pneumoniae NY BS producing OXA-232 assessed as meropenem MIC at 8 ug/ml by broth microdilution method; assay type: functional; conditions: dose 8 µg/ml
Acinetobacter baumannii [39] = test: Synergistic antibacterial activity against Acinetobacter baumannii PR474 producing OXA-23/24/40 assessed as meropenem MIC at 8 ug/ml by broth microdilution method; assay type: functional; conditions: dose 8 µg/ml

`O.O=C(NC1CCNCC1)[C@@H]1CC[C@@H]2CN1C(=O)N2OS(=O)(=O)O` [RELEBACTAM] gave an MIC (Klebsiella pneumoniae [1]) of 0.25 µg/mL, an MIC (Pseudomonas aeruginosa [2]) of 1 µg/mL and an MIC (Escherichia coli [3]) of at most 0.12 µg/mL. It also gave an MIC (Acinetobacter baumannii [4]) of over 16 µg/mL, an MIC (Acinetobacter baumannii [5]) of over 16 µg/mL and an MIC (Klebsiella pneumoniae [6]) of 0.5 µg/mL. The MIC (Pseudomonas aeruginosa [7]) was 16 µg/mL, the T1/2 (Bacteria [8]) was 46 min and the MIC (Acinetobacter baumannii [9]) was over 16 µg/mL. For the same compound, the MIC (Klebsiella pneumoniae [10]) was 8 µg/mL, the K (Bacteria [11]) was 4.6 10^4/M/s and the MIC (Acinetobacter baumannii [12]) was 16 µg/mL. It also gave an MIC (Klebsiella pneumoniae [13]) of at most 0.12 µg/mL, an MIC (Klebsiella pneumoniae [14]) of at most 0.12 µg/mL and an MIC (Klebsiella pneumoniae [15]) of at most 0.12 µg/mL. The MIC (Acinetobacter baumannii [16]) was over 16 µg/mL, the MIC (Acinetobacter baumannii [17]) was over 16 µg/mL and the MIC (Escherichia coli [18]) was over 16 µg/mL.
Work on `N#C[C@@H]1CC[C@@H]2CN1C(=O)N2OS(=O)(=O)[O-].[Na+]` yielded an MIC (Pseudomonas aeruginosa [19]) of 16 µg/mL, an MIC (Acinetobacter baumannii [20]) of over 16 µg/mL and an MIC (Acinetobacter baumannii [21]) of over 16 µg/mL. For the same compound, the MIC (Klebsiella pneumoniae [1]) was at most 0.12 µg/mL, the MIC (Pseudomonas aeruginosa [2]) was 1 µg/mL and the MIC (Escherichia coli [3]) was at most 0.12 µg/mL. It also gave an MIC (Klebsiella pneumoniae [22]) of at most 0.12 µg/mL, an MIC (Escherichia coli [23]) of at most 0.12 µg/mL and an MIC (Klebsiella pneumoniae [24]) of at most 0.12 µg/mL. For the same compound, the MIC (Acinetobacter baumannii [4]) was over 16 µg/mL, the MIC (Klebsiella pneumoniae [25]) was 0.25 µg/mL and the MIC (Klebsiella pneumoniae [26]) was at most 0.12 µg/mL. The MIC (Klebsiella pneumoniae [27]) was at most 0.12 µg/mL, the MIC (Acinetobacter baumannii [5]) was over 16 µg/mL and the MIC (Klebsiella pneumoniae [6]) was 0.5 µg/mL. The MIC (Klebsiella pneumoniae [28]) was 0.25 µg/mL, the MIC (Acinetobacter baumannii [29]) was over 16 µg/mL and the MIC (Acinetobacter baumannii [30]) was 2 µg/mL. For the same compound, the MIC (Klebsiella pneumoniae [31]) was at most 0.12 µg/mL, the T1/2 (Bacteria [8]) was 26 min and the MIC (Acinetobacter baumannii [9]) was 16 µg/mL. The MIC (Klebsiella pneumoniae [10]) was at most 0.12 µg/mL, the K (Bacteria [11]) was 2.3 10^4/M/s and the MIC (Acinetobacter baumannii [12]) was 8 µg/mL. It also gave an MIC (Klebsiella pneumoniae [13]) of at most 0.12 µg/mL, an MIC (Acinetobacter baumannii [32]) of 2 µg/mL and an MIC (Acinetobacter baumannii [33]) of over 16 µg/mL. The MIC (Klebsiella pneumoniae [14]) was at most 0.12 µg/mL, the MIC (Klebsiella pneumoniae [15]) was at most 0.12 µg/mL and the MIC (Acinetobacter baumannii [16]) was 4 µg/mL. For the same compound, the MIC (Acinetobacter baumannii [34]) was 16 µg/mL, the MIC (Acinetobacter baumannii [35]) was 8 µg/mL and the MIC (Escherichia coli [36]) was at most 0.12 µg/mL. For the same compound, the MIC (Acinetobacter baumannii [37]) was 16 µg/mL, the MIC (Acinetobacter baumannii [17]) was 16 µg/mL and the MIC (Escherichia coli [18]) was over 16 µg/mL. For the same compound, the MIC (Klebsiella pneumoniae [38]) was at most 0.12 µg/mL and the MIC (Acinetobacter baumannii [39]) was 16 µg/mL.
In the case of `NC(=O)[C@@H]1CC[C@@H]2CN1C(=O)N2OS(=O)(=O)[O-].[Na+]` [AVIBACTAM SODIUM], the MIC (Klebsiella pneumoniae [1]) is reported as at most 0.12 µg/mL, the MIC (Pseudomonas aeruginosa [2]) is reported as 1 µg/mL and the MIC (Escherichia coli [3]) is reported as at most 0.12 µg/mL. For the same compound, the MIC (Acinetobacter baumannii [4]) was over 16 µg/mL, the MIC (Acinetobacter baumannii [5]) was over 16 µg/mL and the MIC (Klebsiella pneumoniae [6]) was 0.25 µg/mL. For the same compound, the T1/2 (Bacteria [8]) was 82 min, the MIC (Acinetobacter baumannii [9]) was over 16 µg/mL and the MIC (Klebsiella pneumoniae [10]) was at most 0.12 µg/mL. For the same compound, the K (Bacteria [11]) was 2.9 10^4/M/s, the MIC (Acinetobacter baumannii [12]) was over 16 µg/mL and the MIC (Klebsiella pneumoniae [13]) was at most 0.12 µg/mL. It also gave an MIC (Klebsiella pneumoniae [14]) of at most 0.12 µg/mL, an MIC (Klebsiella pneumoniae [15]) of at most 0.12 µg/mL and an MIC (Acinetobacter baumannii [16]) of over 16 µg/mL. It also gave an MIC (Acinetobacter baumannii [17]) of over 16 µg/mL and an MIC (Escherichia coli [18]) of 4 µg/mL.

From ChEMBL document CHEMBL5247575 (J Med Chem, 2018)
